Laboratory results as given in ChEMBL document CHEMBL2311493, “Focused pseudostatic hydrazone libraries screened by mass spectrometry binding assay: optimizing affinities toward γ-aminobutyric acid transporter 1” (J Med Chem, 2013).

How the values were obtained:
[1] = target: Sodium- and chloride-dependent GABA transporter 1 (Mus musculus) (UniProt P31648); assay: Binding affinity to mouse GAT1 expressed in HEK293 cells membranes assessed as remaining [2H10]NO711 binding level at 10 uM using LC-ESI-MS/MS analysis by [2H10]NO711 binding inhibition assay; type: cell membranes
Outline: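 Membranes from HEK293 cells stably expressing mGAT1, ~0.1 mg/mL protein, in pH 7.1 phosphate buffer with 1 M NaCl and 1% DMSO final. A single aldehyde (10 μM) and hydrazine 10 (100 μM) were incubated 4 h at 37 °C with the target to form the hydrazone. NO711 marker (20 nM) was then added for 40 min. Bound marker was recovered by filtration, 1 M NaCl washes and MeOH elution, then quantified by LC-ESI-MS/MS against [²H₁₀]NO711 internal standard. Result is % remaining specific binding, n = 4.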

[2] = target: T1, Sodium- and chloride-dependent GABA transporter 1 (Mus musculus, UniProt P31648); assay: Inhibition of [3H]GABA uptake at mouse GAT1 expressed in HEK293 cells after 25 mins by scintillation counting analysis; type: cell-based
[3] = target: T1, Sodium- and chloride-dependent GABA transporter 1; assay: Binding affinity to mouse GAT1 expressed in HEK293 cells membranes using LC-ESI-MS/MS analysis by [2H10]NO711 binding inhibition assay; type: cell membranes
Outline: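 Full competition with NO711 marker (20 nM) on mGAT1 HEK293 membranes in pH 7.1 phosphate buffer containing 1 M NaCl. Eight competitor concentrations, triplicate points. Bound marker was quantified by LC-ESI-MS/MS. Specific binding is total minus nonspecific. IC50 came from a one-site nonlinear fit and was converted to Ki by Cheng–Prusoff. pKi is mean ± SEM of at least three experiments.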

Compound | Activity [1] | IC50 ([2]; read-out: pIC50 (converted)) | Ki [3] | further results
Cc1ccc(-c2ccccc2C=O)c(C)c1 | 81% |  |  | 
O=C(O)C1CCCN(CCN/N=C/c2ccccc2-c2cccc(F)c2F)C1 (stereo not given) | < 5% | 1500 nM | 204 nM | 
O=Cc1ccccc1-c1ccccc1Cl | 79% |  |  | 
O=Cc1ccccc1-c1ccccc1-c1ccccc1 | 81% |  |  | 
O=Cc1ccccc1-c1c(F)cccc1F | 35% |  |  | 
O=C(O)C1CCCN(CCN/N=C/c2ccccc2-c2cccc(-c3ccccc3)c2)C1 (stereo not given) | > 10% |  |  | 
O=Cc1ccccc1-c1ccc(Cl)cc1 | 79% |  |  | 
O=Cc1ccccc1-c1ccc(F)cc1F | 81% |  |  | 
O=C(O)C1CCCN(CCN/N=C/c2ccccc2-c2c(F)cc(F)cc2F)C1 (stereo not given) | < 5% | 255 nM | 30.6 nM | 
O=Cc1cc(F)ccc1-c1ccccc1 | 85% |  |  | 
O=C(O)C1CCCN(CCN/N=C/c2ccccc2-c2ccc(F)c(F)c2)C1 (stereo not given) | < 5% | 3320 nM | 625 nM | 
O=Cc1ccccc1-c1c(F)cc(F)cc1F | 35% |  |  | IC50 [3]: 10000 nM
COc1ccc(-c2ccccc2C=O)cc1 | 91% |  |  | 
COc1cc(F)ccc1-c1ccccc1/C=N/NCCN1CCCC(C(=O)O)C1 (stereo not given) | < 5% | 7350 nM | 760 nM | 
O=C(O)C1CCCN(CCN/N=C/c2ccccc2-c2ccc(F)cc2Cl)C1 (stereo not given) | < 5% | 292 nM | 14.6 nM | 
O=Cc1ccccc1-c1cc(F)ccc1F | 81% |  |  | 
COc1cc(F)ccc1-c1ccccc1C=O | 88% |  |  | 
O=Cc1ccccc1-c1ccc(C(F)(F)F)cc1C(F)(F)F | 81% |  |  | 
O=C(O)[C@@H]1CCCN(CCO/N=C(\Cc2ccccc2F)c2ccccc2F)C1 |  |  |  | IC50 ([2]; read-out: IC50): 80 nM
O=C(O)C1CCCN(CCN/N=C/c2ccccc2-c2cc(F)cc(F)c2)C1 (stereo not given) | > 10% |  |  | 
COc1cccc(-c2ccccc2C=O)c1 | 91% |  |  | 
COc1ccc(F)cc1-c1ccccc1C=O | 88% |  |  | 

Compound | Activity [1] | IC50 ([2]; read-out: pIC50 (converted)) | Ki [3] | further results
O=C(O)C1CCCN(CCN/N=C/c2ccccc2-c2cccs2)C1 (stereo not given) | 8.2% | 2870 nM | 590 nM | 
COc1ccc(F)cc1-c1ccccc1/C=N/NCCN1CCCC(C(=O)O)C1 (stereo not given) | > 10% |  |  | 
O=Cc1c(F)cccc1-c1ccccc1 | 85% |  |  | 
O=Cc1ccccc1-c1ccc(-c2ccccc2)cc1 | 81% |  |  | 
O=Cc1ccccc1-c1cccc(-c2ccccc2)c1 | 81% |  |  | 
O=Cc1cc(F)ccc1-c1ccc(Cl)cc1 | 81% |  |  | 
O=C(O)C1CCCN(CCC/C=C/c2ccccc2-c2ccccc2F)C1 (stereo not given) |  | 3330 nM | 647 nM | 
Cc1cccc(-c2ccccc2C=O)c1 | 91% |  |  | 
O=Cc1ccccc1-c1ccc(F)c(F)c1 | 82% |  |  | 
Cc1ccc(-c2ccccc2/C=N/NCCN2CCCC(C(=O)O)C2)cc1 (stereo not given) | 10% | 3400 nM | 473 nM | 
COc1ccccc1-c1ccccc1/C=N/NCCN1CCCC(C(=O)O)C1 (stereo not given) | 19% |  |  | 
COc1cccc(-c2ccccc2/C=N/NCCN2CCCC(C(=O)O)C2)c1 (stereo not given) | > 10% |  |  | 
O=C(O)C1CCCN(CCN/N=C/c2ccccc2-c2ccccc2F)C1 (stereo not given) | < 5% | 528 nM | 122 nM | 
O=C(O)C1CCCN(CCC/C=C/c2ccccc2-c2ccc(Cl)cc2Cl)C1 (stereo not given) |  | 769 nM | 117 nM | 
Cc1ccsc1C(=CCCN1CCC[C@@H](C(=O)O)C1)c1sccc1C [TIAGABINE] |  |  |  | IC50 ([2]; read-out: IC50): 70 nM
O=Cc1cccc(-c2ccccc2)c1 | 88% |  |  | 
O=C(O)C1CCCN(CCN/N=C/c2ccccc2-c2cc(F)ccc2F)C1 (stereo not given) | > 10% |  |  | 
O=Cc1ccccc1-c1ccc(Cl)cc1Cl | 85% |  |  | 
O=C(O)C1CCCN(CCN/N=C/c2cc(F)ccc2-c2ccccc2Cl)C1 (stereo not given) | < 5% | 1230 nM | 104 nM | 
O=C(O)C1=CCCN(CCON=C(c2ccccc2)c2ccccc2)C1 | < 5% |  |  | IC50 ([2]; read-out: IC50): 40 nM; IC50 [3]: ≤ 530 nM
Cc1ccccc1-c1ccccc1C=O | 81% |  |  | 
O=C(O)C1CCCN(CCN/N=C/c2ccccc2-c2ccccc2Cl)C1 (stereo not given) | < 5% | 479 nM | 65.5 nM | 

Compound | Activity [1] | IC50 ([2]; read-out: pIC50 (converted)) | Ki [3] | further results
Cc1cccc(-c2ccccc2/C=N/NCCN2CCCC(C(=O)O)C2)c1 (stereo not given) | > 10% |  |  | 
O=C(O)C1CCCN(CCC/C=C/c2ccccc2-c2ccc(F)cc2F)C1 (stereo not given) |  | 2840 nM | 592 nM | 
O=C(O)C1CCCN(CCN/N=C/c2ccccc2-c2c(F)cccc2F)C1 (stereo not given) | < 5% | 998 nM | 131 nM | 
COc1ccccc1-c1ccccc1C=O | 79% |  |  | 
O=C(O)C1CCCN(CCN/N=C/c2ccccc2-c2ccc(-c3ccccc3)cc2)C1 (stereo not given) | > 10% |  |  | 
COc1cccc(F)c1-c1ccccc1/C=N/NCCN1CCCC(C(=O)O)C1 (stereo not given) | < 5% | 2250 nM | 443 nM | 
O=C(O)C1CCCN(CCN/N=C/c2ccccc2-c2cccc(F)c2)C1 (stereo not given) | 16% |  |  | 
O=C(O)[C@@H]1CCCN(CCOCCC(c2ccccc2)c2ccccc2)C1 |  |  |  | IC50 ([2]; read-out: IC50): 55 nM
O=Cc1ccccc1-c1ccccc1F | 82% |  |  | 
O=Cc1ccccc1-c1cc(F)cc(F)c1 | 81% |  |  | 
O=C(O)C1CCCN(CCC/C=C/c2ccccc2-c2ccc(F)cc2Cl)C1 (stereo not given) |  | 3990 nM | 313 nM | 
O=C(O)C1CCCN(CCN/N=C/c2ccccc2-c2ccc(F)cc2F)C1 (stereo not given) | < 5% | 129 nM | 35.6 nM | 
O=C(O)C1CCCN(CCN/N=C/c2c(F)cccc2-c2ccccc2)C1 (stereo not given) | > 10% |  |  | 
O=C(O)C1CCCN(CCC/C=C/c2ccccc2-c2ccccc2Cl)C1 (stereo not given) |  | 3560 nM | 834 nM | 
O=C(O)C1CCCN(CCN/N=C/c2ccccc2-c2ccc(Cl)cc2F)C1 (stereo not given) | < 5% | 126 nM | 24.7 nM | 
O=Cc1ccccc1-c1cccc(Cl)c1 | 79% |  |  | 
O=C(O)C1CCCN(CCN/N=C/c2ccccc2-c2ccccc2)C1 (stereo not given) | < 5% | 4920 nM | 652 nM | 
O=C(O)C1CCCN(CCN/N=C/c2cc(F)ccc2-c2ccccc2F)C1 (stereo not given) | < 5% | 1730 nM | 264 nM | 
Cc1ccc(-c2ccccc2/C=N/NCCN2CCCC(C(=O)O)C2)c(C)c1 (stereo not given) | < 5% | 836 nM | 73.3 nM | 
O=C(O)C1CCCN(CCN/N=C/c2ccccc2-c2ccc(C(F)(F)F)cc2C(F)(F)F)C1 (stereo not given) | < 5% | 2820 nM | 170 nM | 
O=Cc1ccccc1-c1ccc(F)cc1 | 82% |  |  | 
O=C(O)C1CCCN(CCN/N=C/c2cccc(-c3ccccc3)c2)C1 (stereo not given) | > 10% |  |  | 

Compound | Activity [1] | IC50 ([2]; read-out: pIC50 (converted)) | Ki [3] | further results
O=C(O)C1CCCN(CCN/N=C/c2ccccc2-c2ccc(Cl)cc2)C1 (stereo not given) | < 5% | 973 nM | 173 nM | 
O=Cc1ccccc1-c1cccc(F)c1F | 81% |  |  | 
O=Cc1cc(F)ccc1-c1ccccc1F | 35% |  |  | 
O=C(O)C1=CCCNC1 [GUVACINE] |  |  |  | IC50 ([2]; read-out: IC50): 14000 nM
O=C(O)C1CCCN(CCN/N=C/c2cc(F)ccc2-c2ccc(Cl)cc2)C1 (stereo not given) | < 5% | 1960 nM | 234 nM | 
Cc1ccc(-c2ccccc2C=O)cc1 | 91% |  |  | 
O=C(O)[C@@H]1CCCN(CCOCCc2ccccc2-c2ccccc2)C1 |  |  |  | IC50 ([2]; read-out: IC50): 111 nM
Cc1ccccc1-c1ccccc1/C=N/NCCN1CCCC(C(=O)O)C1 (stereo not given) | < 5% | 1560 nM | 216 nM | 
COc1ccc(-c2ccccc2/C=N/NCCN2CCCC(C(=O)O)C2)cc1 (stereo not given) | > 10% |  |  | 
O=C(O)C1CCCN(CCN/N=C/c2ccccc2-c2ccccc2-c2ccccc2)C1 (stereo not given) | > 10% |  |  | 
O=Cc1cc(F)ccc1-c1ccccc1Cl | 35% |  |  | 
O=C(O)C1CCCN(CCN/N=C/c2ccccc2-c2ccc(F)cc2)C1 (stereo not given) | < 5% | 1790 nM | 284 nM | 
COc1cccc(F)c1-c1ccccc1C=O | 88% |  |  | 
O=C(O)C1CCCN(CCN/N=C/c2ccccc2-c2cccc(Cl)c2)C1 (stereo not given) | > 10% |  |  | 
O=Cc1ccccc1-c1cccc(F)c1 | 82% |  |  | 
O=Cc1ccccc1-c1ccc(F)cc1Cl | 81% |  |  | 
O=C(O)C1CCCN(CCC=C(c2ccccc2)c2ccccc2)C1 (stereo not given) |  |  |  | IC50 ([2]; read-out: IC50): 130 nM
O=C(O)C1CCCN(CCN/N=C/c2cc(F)ccc2-c2ccccc2)C1 (stereo not given) | 13% |  |  | 
O=Cc1ccccc1-c1ccc(Cl)cc1F | 85% |  |  | 
O=C(O)C1CCCN(CCN/N=C/c2ccccc2-c2ccc(Cl)cc2Cl)C1 (stereo not given) | < 5% | 61.2 nM | 8.05 nM | 
